Assay results as given in ChEMBL document CHEMBL4622936, “Discovery of the potent non-steroidal glucocorticoid receptor modulator BAY 1003803 as clinical candidate” (Bioorg Med Chem Lett, 2020).

Columns and labels:
[1] = Inhibition of collagenase (unknown origin) transfected in human HeLa cells by luciferase reporter gene assay; assay type: cell-based
THP-1 [2] = experiment: Immunomodulatory activity in human THP1 cells assessed as reduction in LPS-induced IL-8 production; assay type: functional, cell-based
Procedure, shortened: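 Human promyeloid THP-1 cells were stimulated with lipopolysaccharide to induce IL-8 synthesis, and inhibition of IL-8 production by the test compound was measured.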

HeLa = experiment: Inhibition of collagenase (unknown origin) transfected in human HeLa cells by luciferase reporter gene assay relative to control; assay type: cell-based
[3] = Lipophilicity, logP of compound; assay type: physicochemical; details: octanol/water
[4] = Clearance in male Wistar rat plasma at 1 mg/kg, iv; assay type: ADME, organism-based
[5] = Terminal half life in male Wistar rat blood at 1 mg/kg, iv; assay type: ADME, organism-based; details: whole blood, read-out: beta t1/2 (converted)
[6] = Volume of distribution at steady state in male Wistar rat blood at 1 mg/kg, iv; assay type: ADME, organism-based; details: whole blood, read-out: Vdss
THP-1 [7] = experiment: Immunomodulatory activity in human THP1 cells assessed as reduction in LPS-induced IL-8 production relative to control; assay type: functional
[8] = Clearance in male Wistar rat blood at 1 mg/kg, iv; assay type: ADME, organism-based; details: whole blood
PBMC [9] = experiment: Inhibition of LPS-induced TNFalpha release in human PBMC cells; assay type: functional, cell-based
Procedure, shortened: (§1)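 Primary human peripheral blood mononuclear cells were stimulated with LPS (IL-12p40, TNFα) or PHA (IFNγ, IL-2, IL-4). Cytokine release was measured with test compound, and clobetasol and dexamethasone were run in parallel as reference glucocorticoids.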

PBMC [10] = experiment: Inhibition of PHA-induced IFNgamma release in human PBMC cells relative to control; assay type: functional
PBMC [11] = experiment: Inhibition of PHA-induced IFNgamma release in human PBMC cells; assay type: functional, cell-based; procedure, shortened: as §1
PBMC [12] = experiment: Inhibition of LPS-induced IL12p40 release in human PBMC cells relative to control; assay type: functional
PBMC [13] = experiment: Inhibition of PHA-induced IL2 release in human PBMC cells; assay type: functional, cell-based; procedure, shortened: as §1
PBMC [14] = experiment: Inhibition of LPS-induced TNFalpha release in human PBMC cells relative to control; assay type: functional
PBMC [15] = experiment: Inhibition of LPS-induced IL12p40 release in human PBMC cells; assay type: functional, cell-based; procedure, shortened: as §1
PBMC [16] = experiment: Inhibition of PHA-induced IL4 release in human PBMC cells relative to control; assay type: functional
PBMC [17] = experiment: Inhibition of PHA-induced IL2 release in human PBMC cells relative to control; assay type: functional
PBMC [18] = experiment: Inhibition of PHA-induced IL4 release in human PBMC cells; assay type: functional, cell-based; procedure, shortened: as §1
[19] = Mutagenicity in Salmonella typhimurium by Ames test; assay type: toxicity; details: salmonella enterica subsp. enterica serovar typhimurium

Row | SMILES | EC50 [1] [nM] | IC50 (THP-1 [2]) [nM] | logP [3] | Emax (HeLa) [%] | Emax (THP-1 [7]) [%] | also measured
1 | C[C@H]1C[C@H]2[C@@H]3CCC4=CC(=O)C=C[C@]4(C)[C@@]3(F)[C@@H](O)C[C@]2(C)[C@@]1(O)C(=O)CCl [CLOBETASOL] | – | – | – | – | – | IC50 (PBMC [9]): 0.23 nM; Efficacy (PBMC [10]): 101%; IC50 (PBMC [11]): 0.16 nM; Efficacy (PBMC [12]): 98%; IC50 (PBMC [13]): 0.14 nM; Efficacy (PBMC [14]): 102%; IC50 (PBMC [15]): 0.14 nM; Efficacy (PBMC [16]): 99%; Efficacy (PBMC [17]): 97%; IC50 (PBMC [18]): 0.07 nM
2 | Nc1cc(F)cc2[nH]c(=O)ccc12 | – | – | – | – | – | Activity [19]: Non-Toxic
3 | COc1ccc([C@H](Nc2cccc3nc(C)ccc23)[C@](O)(CN(C)C)C(F)(F)F)c(Cl)c1F | 39.8 | 5.01 | 5.3 | 66 | 77 | –
4 | CCSC[C@@](O)([C@@H](Nc1cccc2nc(C)ccc12)c1ccc(Cl)c(F)c1OC)C(F)(F)F | 1.26 | 1.58 | 5.3 | 66 | 82 | –
5 | Nc1cccc2c(=O)[nH]ccc12 | – | – | – | – | – | Activity [19]: Toxic
6 | CCSC[C@@](O)([C@@H](Nc1cccc2nc(C)ccc12)c1ccc(F)cc1OC)C(F)(F)F | 10 | 5.01 | 4.4 | 72 | 78 | –

More lines, in order of falling EC50 [1], values ahead:

Row | EC50 [1] [nM] | IC50 (THP-1 [2]) [nM] | logP [3] | SMILES | Emax (HeLa) [%] | Emax (THP-1 [7]) [%] | also measured
7 | 25.1 | 20 | 3.4 | CCSC[C@@](O)([C@@H](Nc1cccc2nc(C)ccc12)c1ccc(Cl)c(F)c1O)C(F)(F)F | 102 | 107 | –
8 | 10 | 6.31 | 4.2 | CCSC[C@@](O)([C@@H](Nc1cccc2nc(C)ccc12)c1ccc(OC)cc1)C(F)(F)F | 70 | 86 | –
9 | 10 | 2 | 4.6 | CCSC[C@@](O)([C@@H](Nc1cccc2nc(C)ccc12)c1cccc(F)c1OC)C(F)(F)F | 47 | 69 | –
10 | 3.16 | 1.58 | 4.3 | CCSC[C@@](O)([C@@H](Nc1cc(F)cc2[nH]c(=O)ccc12)c1ccc(OC)c(F)c1Cl)C(F)(F)F | 92 | 93 | –
11 | 1.58 | 0.2 | 3.8 | COC[C@@](O)([C@@H](Nc1cccc2nc(C)ccc12)c1ccc(OC)c(F)c1Cl)C(F)(F)F | 80 | 97 | –
12 | 1.58 | 1.26 | 3.4 | COc1ccc([C@H](Nc2cccc3nc(C)ccc23)[C@](O)(CC#N)C(F)(F)F)c(Cl)c1F | 80 | 83 | –
13 | 1 | 0.631 | 2.4 | COc1ccc([C@H](Nc2cc(F)cc3[nH]c(=O)ccc23)[C@](O)(CO)C(F)(F)F)c(Cl)c1F | 88 | 92 | clearance [4]: 113 mL/min/kg; half-life [5]: 2.9 h; Vd [6]: 18 L/kg; clearance [8]: 100 mL/min/kg
